Screening data as filed in PubChem BioAssay.
PGC1a acetyl inh – inhibitors of PGC1a acetylation signal, primary screen, cell-based, U2OS, AlphaScreen, inhibitor mode | AlphaScreen anti-acetyl-lysine; with virally co-expressed GCN5 acetyltransferase | inhibition, % at 15.6 µM | actives 0.17% (n = 350,000) | AID 651687, 2012;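 active = every replicate shows inhibition of at least 40%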
EWS-Fli block – EWS/Fli-driven NR0B1 reporter inhibitors, primary screen, A673 cells, NR0B1 luciferase, luminescence, MLPCN library; actives 0.67% (n = 350,000); AID 651661, 2012; inhibition, % at 12.6 µM; viability-normalised;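 active = mean inhibition of at least 50% after viability correction, with every replicate also passing that limit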;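 also: firefly luciferase signal divided by Alamar Blue viability fluorescence both relative to DMSO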
FN deposit inh – inhibitors of fibronectin matrix deposition, primary screen, AH1F cells, Alexa488-fibronectin fluorescence, plate reader; AH1F fibroblasts, overnight; inhibition, % at 12.6 µM; actives 0.086% (n = 350,000); AID 743247, 2014;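 active = mean inhibition across replicates of 30% or more, regardless of how many single replicates reach that level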
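Schedule: 1 h cell adhesion before compound, then overnight fibronectin incubation; test system: AH1F fibroblast monolayer depositing Alexa488-labelled fibronectin into matrix; quantity: 10000 AH1F cells per well; probe or stimulus: fluorescent fibronectin at 24 nM final; signal: fluorescence, ex 485 nm, em 525 nm; evaluation: percent inhibition as loss of matrix-bound fibronectin fluorescence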
Env fusion inh – inhibitors of HIV-1 Env-driven cell-cell fusion, primary screen, HeLa-JRFL effector, CEM21 target cells, luciferase; inhibition, % at 12.3 µM; actives 1.1% (n = 360,000); AID 651610, 2012;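 active = mean replicate inhibition score of at least 50 and every replicate individually at or above 50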
FGF22 binding-1 – binders of human FGF22 protein, primary screen, FGF22 synaptogenesis inhibitor project, biophysical, thermal shift, single point | Fibroblast growth factor 22 (Homo sapiens), Q9HCT0 | recombinant FGF22 thermal shift, SYPRO orange fluorescence; percent of sucrose octasulfate shift, DMSO zero | activity (Tm shift, normalised), % at 9.99 µM | actives 1.5% (n = 340,000) | AID 651658, 2012;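 active = mean Tm shift, scaled 0 neutral to 100 positive control, at about 1.3% or above, every replicate too, limit read from the data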
Target sequence (Q9HCT0 whole entry, looked up): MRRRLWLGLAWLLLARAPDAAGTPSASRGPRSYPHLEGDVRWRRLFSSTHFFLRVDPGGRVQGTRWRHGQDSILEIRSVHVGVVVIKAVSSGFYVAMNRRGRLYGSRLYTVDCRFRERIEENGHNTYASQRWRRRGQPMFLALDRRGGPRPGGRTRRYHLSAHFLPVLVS
PAX8 inh HTS – inhibitors of PAX8-driven TPO luciferase reporter, primary screen, RMG-I cells, single concentration; SteadyGlo, 24 h; inhibition, % at 12.6 µM; actives 1.2% (n = 360,000); AID 652154, 2013;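 active = mean replicate inhibition at least 60% with every replicate also reaching 60%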;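 also: luciferase light reporting Pax8 driven TPO promoter activity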
FGF22 binding-2 – binders of human FGF22 protein, dose response, FGF22 synaptogenesis inhibitor project, biophysical, thermal shift, cherry-pick retest; shares compounds with FGF22 binding-1; recombinant FGF22 thermal shift, SYPRO orange fluorescence; thermal shift activity, °C (ΔTm) at 38 µM; actives 2% (n = 1,000); AID 720646, 2013;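 active = fitted rise in melting shift crosses a set limit at or below the top valid dose tested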
SYPRO no-protein – compound-only thermal shift signal without protein, dose response, artefact control for FGF22 binder project, biochemical, cherry-picked samples, RT-PCR instrument | actives 2% (n = 1,000) | AC50, µM (highest dose often 38 µM) | compound-only SYPRO orange thermal shift counter-screen, no protein | shares compounds with FGF22 binding-1;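 active = rising signal whose fitted curve reaches the 0.54 level within the top valid dose, showing a melting point, actives reach about 13 µM in these data; inactive = the rest, including activity in the opposite direction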; also: value is where the raw curve crosses a fixed level and not half-maximal
Of the large screens only hits and unclear results are named; the others gave an inactive call (follow-up assays come after a bar, where shown). Only some compounds are listed: those with a hit (about 3.1% of all), similar ones and a draw of the others.

C[C@H]1CN([C@@H](C)CO)C(=O)c2cc(Br)cnc2O[C@@H]1CN(C)C(=O)Nc1ccccc1	none (no result: PAX8 inh HTS)
C=CCn1c(SCC(C)=O)nc2scc(-c3ccco3)c2c1=O	none (no result: PGC1a acetyl inh)
CC(=O)C1CCC2C3CC(O)C4=CC(=O)CCC4(C)C3C(=O)CC12C (stereo unspecified)	none (no result: Env fusion inh)
OC[C@@H]1[C@H](c2ccc(-c3cccnc3)cc2)[C@@H]2CN(Cc3ccccn3)CCCCN12	FGF22 binding-1 1.4 (no result: Env fusion inh) | FGF22 binding-2 inactive | SYPRO no-protein inactive
C[C@@H]1CN([C@@H](C)CO)S(=O)(=O)c2ccc(-c3cccc(C#N)c3)cc2O[C@@H]1CN(C)C(=O)Nc1cc(F)ccc1F	FGF22 binding-1 1.3 (no result: FN deposit inh, Env fusion inh) | SYPRO no-protein inactive
C(=C\c1ccc(C2[C@H]3CNC[C@@H]2N3Cc2cncnc2)cc1)/c1ccccc1 (stereo partly specified)	none (no result: Env fusion inh)
O=C([C@@H]1[C@@H](CO)[C@@H]2Cn3c(cccc3=O)[C@@H]2N1Cc1ccccc1Cl)N1CCCCC1	none (no result: PGC1a acetyl inh, FN deposit inh)
COc1cc(C(=O)NC(=S)Nc2ccccc2[N+](=O)[O-])cc(OC)c1OC	FGF22 binding-1 1.8 | FGF22 binding-2 inactive | SYPRO no-protein inactive
CCOc1ccc(C(=O)Nc2ccccc2N2CCOCC2)cc1	none (no result: EWS-Fli block, FN deposit inh, Env fusion inh, FGF22 binding-1, PAX8 inh HTS)
CO[C@H]1CN(C)C(=O)c2cc(NC(=O)c3cnccn3)ccc2OC[C@H](C)NC[C@H]1C	none (no result: PAX8 inh HTS)
COc1ccc2c3c(n(C)c2c1)[C@H](CO)N(Cc1ccc2c(c1)OCO2)CC31CN(C(C)=O)C1	none (no result: FN deposit inh, Env fusion inh, PAX8 inh HTS)
CC(=O)Nc1cccc(C(=O)N2CCC(n3nccc3NC(=O)CC(C)C)CC2)c1	FGF22 binding-1 1.5 (no result: PGC1a acetyl inh, EWS-Fli block) | FGF22 binding-2 inactive | SYPRO no-protein inactive
C[C@H]1CN([C@@H](C)CO)C(=O)c2cc(NC(=O)Nc3cccc4ccccc34)ccc2O[C@@H]1CN(C)S(C)(=O)=O	none (no result: FN deposit inh, Env fusion inh)
COCC(=O)N1CC2(C1)[C@H](c1ccc(-c3cccc(C)c3)cc1)[C@H](CO)N2C(=O)C1CC1	FGF22 binding-1 1.5 (no result: FN deposit inh, Env fusion inh) | FGF22 binding-2 inactive | SYPRO no-protein inactive
C[C@H]1CCCCO[C@@H](CN(C)C)[C@@H](C)CN([C@@H](C)CO)C(=O)c2cc(NS(=O)(=O)c3cccs3)ccc2O1	none
C=CCn1c(C)cc(C(=O)CN2NS(=O)(=O)c3ccccc3C2=O)c1C	none (no result: PGC1a acetyl inh)
O=C(NCC[C@H]1CC[C@H](NC(=O)C2CCOCC2)[C@H](CO)O1)Nc1ccc(Cl)cc1	none (no result: FN deposit inh, FGF22 binding-1)
CCc1ccc(S(=O)(=O)/N=C2\C=C(Nc3cccc(C(=O)O)c3)C(=O)c3ccccc32)cc1	none (no result: PGC1a acetyl inh)
C[C@H]1CN([C@@H](C)CO)S(=O)(=O)c2ccc(-c3cccc(F)c3)cc2O[C@H]1CN(C)C(=O)Nc1cc(F)ccc1F	FGF22 binding-1 1.4 (no result: PGC1a acetyl inh, FN deposit inh, PAX8 inh HTS) | FGF22 binding-2 inactive | SYPRO no-protein inactive
CC(=O)N1[C@H](CO)[C@@H](c2ccccc2)C12CN(C(=O)Cc1ccccc1)C2	FGF22 binding-1 1.6 (no result: FN deposit inh, Env fusion inh) | FGF22 binding-2 inactive | SYPRO no-protein inactive
COC(=O)CNC(c1ccccc1)c1cc(Cl)ccc1NC(=O)c1cccc(Cl)c1 (stereo unspecified)	none
Cc1ccccc1-c1ccc2c(c1)O[C@H](CN(C)CC1CC1)[C@H](C)CN([C@H](C)CO)S2(=O)=O	FGF22 binding-1 1.5 (no result: PAX8 inh HTS) | FGF22 binding-2 inactive | SYPRO no-protein inactive
O=C(CC1CC1)Nc1ccc2c(c1)[C@@H]1C[C@H](CC(=O)NC3CCCC3)O[C@H](CO)[C@@H]1O2	none
O=C(Nc1ccc(F)c(Cl)c1)C1CCCN(C2=NS(=O)(=O)c3ccccc32)C1 (stereo unspecified)	FGF22 binding-1 30.8 (no result: Env fusion inh) | FGF22 binding-2 inactive | SYPRO no-protein inactive
O=C(C[C@@H]1CC[C@@H]2[C@H](COC[C@@H](O)CN2C(=O)C2CC2)O1)NCc1ccccc1Cl	none
